This note sets out measurements from ChEMBL document CHEMBL2086283, “Novel 4-aminoquinoline-pyrimidine based hybrids with improved in vitro and in vivo antimalarial activity” (ACS Med Chem Lett, 2012).

Data set [1] in a line: Selectivity index, ratio of IC50 for african green monkey Vero cells to IC50 for chloroquine-resistant Plasmodium falciparum W2. Conditions: read-out: Ratio IC50. The class given is toxicity, cell-based. An outline of the steps: (§1)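 SI is the IC50 for cytotoxicity to Vero cells (monkey kidney fibroblasts) divided by the antimalarial IC50 against the named P. falciparum clone. Cytotoxicity was tested up to 60 μM.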

Data set [2] deals with HepG2. The data set is described as follows: Cytotoxicity against human HepG2 cells up to 60 uM after 48 hrs by neutral red assay. The data set is classed as cell-based. The conditions noted are these: hepg2, 48 h. The method in brief:
(§2)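 Mammalian cell cytotoxicity was measured as IC50 in Vero (monkey kidney fibroblasts), LLC-PK11 (pig kidney epithelial) and HepG2 (human hepatoma) cells. The highest concentration tested was 60 μM. Values are the mean of two independent experiments ± SD.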

Data set [3] can be described thus: Cytotoxicity against pig LLC-PK11 cells up to 60 uM after 48 hrs by neutral red assay. The data set is classed as cell-based, Sus scrofa. Conditions: llc-pk11, 48 h. The method in brief:
as §2

Data set [4] concerns Plasmodium falciparum. In words: Antiplasmodial activity against chloroquine-resistant Plasmodium falciparum W2 infected in red blood cells after 72 hrs by parasitic LDH assay. The class given is functional, organism-based. The conditions noted are these: W2, 72 h.
A short description of data set [5]: Selectivity index, ratio of IC50 for african green monkey Vero cells to IC50 for chloroquine-sensitive Plasmodium falciparum D6. The class given is toxicity, cell-based. The conditions noted are these: read-out: Ratio IC50. An outline of the steps: as §1
Data set [6] relates to Plasmodium falciparum. The data set is described as follows: Antiplasmodial activity against chloroquine-sensitive Plasmodium falciparum D6 infected in red blood cells after 72 hrs by parasitic LDH assay. The data set is classed as functional, organism-based. Conditions: D6, 72 h.
The subject of data set [7] is Vero. In words: Cytotoxicity against african green monkey Vero cells up to 60 uM after 48 hrs by neutral red assay. The data set is classed as cell-based. Conditions: chlorocebus sabaeus. An outline of the steps:
as §2

Data set [8] can be described thus: Cytotoxicity against pig LLC-PK11 cells after 48 hrs by neutral red assay. The conditions noted are these: Sus scrofa, LLC-PK11, 48 h. The class given is cell-based. An outline of the steps:
as §2

Data set [9] relates to Vero. In words: Cytotoxicity against african green monkey Vero cells after 48 hrs by neutral red assay. The class given is cell-based. Conditions: chlorocebus sabaeus. An outline of the steps:
as §2

The subject of data set [10] is HepG2. In words: Cytotoxicity against human HepG2 cells after 48 hrs by neutral red assay. The data set is classed as cell-based. The conditions noted are these: HepG2, 48 h. The method in brief:
as §2

In data set [11] the test system is Plasmodium falciparum. In words: Ratio of chloroquine IC50 to compound IC50 for chloroquine-resistant Plasmodium falciparum W2. The class given is functional.
In data set [12] the test system is Plasmodium falciparum. In words: Ratio of artemesin IC50 to compound IC50 for chloroquine-sensitive Plasmodium falciparum D6. The class given is functional.
Data set [13] deals with Plasmodium falciparum. The data set is described as follows: Ratio of chloroquine IC50 to compound IC50 for chloroquine-sensitive Plasmodium falciparum D6. The class given is functional.

In the case of `Cc1cc(NCCNc2ccnc3cc(Cl)ccc23)nc(N2CCOCC2)n1`, the selectivity ratio is > 444 in [1] and > 3000 in [5]. The Activity entry (in the data set on HepG2 [2]; in data set [3]; with Vero [7]) was “Non-toxic” each time. Besides, the concentration for half-maximal inhibition (IC50) in the data set with Plasmodium falciparum [4] was 140 nM; in the data set on Plasmodium falciparum [6] it was 20 nM.

Turning to `Cc1cc(NCCCNc2ccnc3cc(Cl)ccc23)nc(N2CCCCC2)n1`, the selectivity ratio in data set [1] was > 285; in data set [5], > 3000. In addition, the Activity result (with HepG2 [2]; in [3]; in the data set on Vero [7]) was “Non-toxic” in each case. Besides, the IC50 in the data set with Plasmodium falciparum [4] came out at 210 nM; with Plasmodium falciparum [6] it was 20 nM.

In the case of `Cc1cc(NCCCCCCNc2ccnc3cc(Cl)ccc23)nc(N2CCCCC2)n1`, the selectivity ratio in data set [1] was 88; in data set [5], 146. Moreover, the 50% inhibitory concentration (IC50) turned out to be 6300 nM in [8]; 8800 nM with Vero [9]; 6400 nM with HepG2 [10]; 100 nM with Plasmodium falciparum [4]; 60 nM in the data set with Plasmodium falciparum [6].

In the case of `C[C@@H]1CC[C@H]2[C@@H](C)C(=O)O[C@@H]3O[C@@]4(C)CC[C@@H]1[C@]32OO4` [ARTEMISININ], the Activity entry (in the data set on HepG2 [2]; in data set [3]; in the data set with Vero [7]) was “Non-toxic” each time.

For `Cc1cc(NCCCNc2ccnc3cc(Cl)ccc23)nc(Cl)n1`, the values for the selectivity ratio in [1] and in [5] were > 85 and > 184, respectively. For the same compound, the Activity entry (in the data set with HepG2 [2]; in data set [3]; in the data set on Vero [7]) was “Non-toxic” each time. For the same compound, the results for the IC50 in the data set with Plasmodium falciparum [4] and with Plasmodium falciparum [6] were 700 nM and 330 nM, respectively.

Turning to `CCN1CCN(c2nc(C)cc(NCCCCNc3ccnc4cc(Cl)ccc34)n2)CC1`, the selectivity ratio in [1] and in data set [5] was 1620 throughout. For the same compound, the IC50 in data set [8] stood at 10700 nM; with Vero [9] it was 32400 nM; in the data set on HepG2 [10], 15400 nM; with Plasmodium falciparum [4] it was 20 nM; in the data set with Plasmodium falciparum [6], 20 nM. Moreover, the “Ratio IC50” value in the data set with Plasmodium falciparum [11] is 6.

As for `Cc1cc(NCCCCNc2ccnc3cc(Cl)ccc23)nc(N2CCN(C)CC2)n1`, the selectivity ratio in data set [1] and in [5] was > 3000 each time. Also, the half-inhibitory concentration (IC50) in data set [8] worked out at 34600 nM; in the data set on HepG2 [10] it was 29500 nM; in the data set on Plasmodium falciparum [4], 20 nM; in the data set with Plasmodium falciparum [6], 20 nM. For the same compound, the “Ratio IC50” value with Plasmodium falciparum [11] was 6. Moreover, the Activity result in the data set with Vero [7] is “Non-toxic”.

Regarding `Cc1cc(NCCCNc2ccnc3cc(Cl)ccc23)nc(N2CCN(C)CC2)n1`, the selectivity ratio in data set [1] is > 1000; in [5] it was > 8570. The half-inhibitory concentration (IC50) in data set [8] was 34600 nM; in the data set with HepG2 [10] it was 26700 nM; with Plasmodium falciparum [4], 60 nM; with Plasmodium falciparum [6], 7 nM. Also, the “Ratio IC50” value in the data set on Plasmodium falciparum [12] stood at 2; in the data set with Plasmodium falciparum [13], 6; in the data set on Plasmodium falciparum [11], 6. Also, the Activity result with Vero [7] was “Non-toxic”.

Regarding `Cc1cc(NCCCCCCNc2ccnc3cc(Cl)ccc23)nc(N2CCOCC2)n1`, the figures for the selectivity ratio in data set [1] and in data set [5] were 107 and 503, respectively. Besides, the IC50 in data set [8] was found to be 11100 nM; in the data set on Vero [9], 15100 nM; in the data set on HepG2 [10] it was 6400 nM; in the data set with Plasmodium falciparum [4], 140 nM; in the data set on Plasmodium falciparum [6], 30 nM.

In the case of `Cc1cc(NCCCCNc2ccnc3cc(Cl)ccc23)nc(Cl)n1`, the selectivity ratio in data set [1] is > 88; in data set [5], > 500. In addition, the Activity result (in the data set on HepG2 [2]; in data set [3]; in the data set on Vero [7]) was “Non-toxic” in each case. The IC50 came out at 680 nM with Plasmodium falciparum [4] and 120 nM in the data set on Plasmodium falciparum [6].

For the compound `COc1cccc2c1C(=O)c1c(O)c3c(c(O)c1C2=O)C[C@@](O)(C(=O)CO)C[C@@H]3O[C@H]1C[C@H](N)[C@H](O)[C@H](C)O1` [DOXORUBICIN], the figures for the IC50 (in [8]; in the data set with Vero [9]; in the data set with HepG2 [10]) were 1050 nM, 8600 nM and 1000 nM, respectively.

Turning to `Cc1cc(NCCNc2ccnc3cc(Cl)ccc23)nc(Cl)n1`, the figures for the selectivity ratio in data set [1] and in data set [5] were > 120 and > 370, respectively. Also, the Activity result (in the data set with HepG2 [2]; in data set [3]; in the data set on Vero [7]) was “Non-toxic” throughout. For the same compound, the figures for the concentration for half-maximal inhibition (IC50) in the data set on Plasmodium falciparum [4] and with Plasmodium falciparum [6] were 500 nM and 160 nM, respectively.

Turning to `Cc1cc(Cl)nc(NCCCCNc2ccnc3cc(Cl)ccc23)n1`, the values for the selectivity ratio in [1] and in [5] were > 94 and > 353, respectively. The Activity entry (in data set [3]; in the data set with Vero [7]) was “Non-toxic” throughout. For the same compound, the half-maximal inhibitory concentration (IC50) came out at 46400 nM in the data set on HepG2 [10], 640 nM in the data set with Plasmodium falciparum [4] and 170 nM with Plasmodium falciparum [6].

For the compound `Cc1cc(NCCCNc2ccnc3cc(Cl)ccc23)nc(N2CCOCC2)n1`, the figures for the selectivity ratio in data set [1] and in data set [5] were > 1200 and > 3000, respectively. Further, the half-maximal inhibitory concentration (IC50) in data set [8] is 35700 nM; with HepG2 [10], 26200 nM; in the data set with Plasmodium falciparum [4], 50 nM; with Plasmodium falciparum [6], 20 nM. The “Ratio IC50” value in the data set with Plasmodium falciparum [11] came to 6. Besides, in the data set on Vero [7], the Activity entry is “Non-toxic”.

With `Cc1cc(Cl)nc(NCCNc2ccnc3cc(Cl)ccc23)n1`, the selectivity ratio amounted to 53.1 in data set [1] and 205 in [5]. In addition, the IC50 in [8] is 42300 nM; with Vero [9], 43000 nM; in the data set with HepG2 [10], 43000 nM; in the data set on Plasmodium falciparum [4], 810 nM; with Plasmodium falciparum [6] it was 210 nM.

On to `Cc1cc(Cl)nc(NCCCNc2ccnc3cc(Cl)ccc23)n1`, for which the selectivity ratio in data set [1] was > 51.3; in data set [5], > 250. Besides, the Activity entry (in the data set with HepG2 [2]; in data set [3]; in the data set with Vero [7]) was “Non-toxic” each time. The IC50 with Plasmodium falciparum [4] amounted to 1170 nM; in the data set with Plasmodium falciparum [6] it was 240 nM.

`Cc1cc(Cl)nc(NCCCCCCNc2ccnc3cc(Cl)ccc23)n1`: the values for the selectivity ratio in data set [1] and in [5] were 85.2 and 353, respectively. Further, the half-inhibitory concentration (IC50) turned out to be 24000 nM in [8]; 49400 nM in the data set with Vero [9]; 8100 nM in the data set with HepG2 [10]; 580 nM in the data set with Plasmodium falciparum [4]; 140 nM in the data set with Plasmodium falciparum [6].

Turning to `Cc1cc(NCCCCNc2ccnc3cc(Cl)ccc23)nc(N2CCCCC2)n1`, the selectivity ratio in [1] was > 666; in [5] it was > 3000. For the same compound, the Activity result (in the data set with HepG2 [2]; in [3]; in the data set with Vero [7]) was “Non-toxic” in each case. In addition, the results for the half-maximal inhibitory concentration (IC50) with Plasmodium falciparum [4] and in the data set on Plasmodium falciparum [6] were 90 nM and 20 nM, respectively. Also, in the data set on Plasmodium falciparum [11], the “Ratio IC50” value is recorded as 6.

As to `Cc1cc(NCCCCCCNc2ccnc3cc(Cl)ccc23)nc(Cl)n1`, the selectivity ratio in data set [1] came to 60.6; in data set [5] it was 74.3. The half-maximal inhibitory concentration (IC50) in data set [8] turned out to be 15800 nM; in the data set with Vero [9] it was 32700 nM; with HepG2 [10], 9100 nM; with Plasmodium falciparum [4], 540 nM; in the data set on Plasmodium falciparum [6] it was 440 nM.

`Cc1cc(NCCCCCCNc2ccnc3cc(Cl)ccc23)nc(N2CCN(C)CC2)n1`: the selectivity ratio was found to be 650 in data set [1] and 1480 in data set [5]. The half-inhibitory concentration (IC50) in [8] was 7200 nM; in the data set on Vero [9], 10400 nM; in the data set with HepG2 [10], 6300 nM; in the data set on Plasmodium falciparum [4], 16 nM; in the data set with Plasmodium falciparum [6], 7 nM. The “Ratio IC50” value in the data set with Plasmodium falciparum [12] is 2; in the data set with Plasmodium falciparum [13], 6; in the data set on Plasmodium falciparum [11], 6.

As a reminder, the IC50 is the concentration needed to halve the response being measured.
